ARFGAP1 inh – inhibits rat ARF GTPase activating protein 1. Arfgap1-stimulated ARF1 GTP hydrolysis, GDP FP detection. actives 0.26% (n = 360,000). AID 651572. inhibition, % at 16.5 µM. Q62848;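 active means inhibition above a per-plate limit, mean inhibition of low control wells plus 3 SD, cut at about 25% in these data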;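 further: 0% = DMSO wells with enzyme and 100% = wells lacking Arfgap1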
Target sequence (Q62848 1-136 limits assumed): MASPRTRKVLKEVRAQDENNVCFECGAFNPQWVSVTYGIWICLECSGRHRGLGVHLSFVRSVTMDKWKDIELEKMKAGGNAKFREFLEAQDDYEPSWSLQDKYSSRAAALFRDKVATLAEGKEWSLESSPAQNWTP
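System: truncated rat Arfgap1 GAP domain / Medium: HEPES-based buffer, pH 7.5 / Also added: N-terminally truncated human ARF1-GTP substrate / Incubation: enzyme reaction 120 min at 25 °C after 20 min preincubation / Measured by: FP of antibody-bound GDP Alexa 633 tracer, ex 620/em 688 nm / Replicates: singlicate, each compound tested once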
PAFAH2 inh – PAFAH2 (human) inhibition | AID 492956 | recombinant PAFAH2, FP-rhodamine activity probe, fluorescence polarization | Q99487 | actives 0.99% (n = 340,000) | inhibition, % at 3.39 µM;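 active means inhibition above the mean over all tested compounds plus 3 SD, cut at about 30% in these data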;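 further: inhibitors block probe labeling of enzyme so polarization drops; 0% = enzyme with DMSO and 100% = wells lacking PAFAH2 protein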
PAFAH1B2 FP inh – PAFAH1B2 (human) inhibition. P68402. recombinant PAFAH1B2, FP-rhodamine activity probe, fluorescence polarization. inhibition, % at 3.39 µM. actives 1.2% (n = 340,000). AID 492953;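 active means inhibition above the mean of all tested compounds plus 3 SD, cut at about 24% in these data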;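 further: 0% = enzyme with DMSO and 100% = wells lacking PAFAH1B2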
Target sequence (P68402 whole entry, looked up): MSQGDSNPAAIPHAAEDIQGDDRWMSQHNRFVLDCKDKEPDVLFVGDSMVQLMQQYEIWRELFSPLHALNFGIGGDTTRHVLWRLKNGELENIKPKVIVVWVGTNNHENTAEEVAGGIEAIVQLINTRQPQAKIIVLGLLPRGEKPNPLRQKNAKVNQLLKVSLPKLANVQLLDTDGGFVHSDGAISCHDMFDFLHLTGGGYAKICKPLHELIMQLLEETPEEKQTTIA
pPAFAH FP inh – pPAFAH (human) enzyme inhibition; Q13093; recombinant pPAFAH, FP-rhodamine probe fluorescence polarization; inhibition, % at 3.39 µM; actives 1.5% (n = 330,000);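 active means inhibition above the mean inhibition across the screen plus 3 SD, cut at about 25% in these data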;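 further: inhibitors block binding of the rhodamine activity-based probe so polarization drops; 0% = enzyme with DMSO and 100% = wells lacking pPAFAH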
PAFAH1B3 FP inh – PAFAH1B3 (human) inhibition; recombinant PAFAH1B3, FP-rhodamine probe, fluorescence polarization; inhibition, % at 3.39 µM; AID 492972; actives 0.28% (n = 340,000);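 active means inhibition above the screen-wide average of all tested compounds plus 3 SD, cut at about 25% in these data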;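 further: 0% = enzyme with DMSO only and 100% = wells lacking PAFAH1B3 protein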
Target sequence (Q15102 whole entry, looked up): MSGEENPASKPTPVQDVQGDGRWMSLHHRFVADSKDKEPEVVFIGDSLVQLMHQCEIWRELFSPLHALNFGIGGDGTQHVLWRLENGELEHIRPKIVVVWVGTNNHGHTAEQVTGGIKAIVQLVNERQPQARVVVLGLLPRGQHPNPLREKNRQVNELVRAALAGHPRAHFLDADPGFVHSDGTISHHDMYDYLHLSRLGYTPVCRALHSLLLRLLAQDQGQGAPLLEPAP
ASAP1 inh – blocks human ASAP1-stimulated Arf1 GTP hydrolysis; GDP FP detection; Q9ULH1; inhibition, % at 16.5 µM; actives 0.19% (n = 360,000); in the data active means inhibition above about 25%;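 further: 0% = vehicle with enzyme and substrate and 100% = no enzyme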
pPAFAH confirm – pPAFAH (human) inhibition, confirmed; recombinant pPAFAH, FP-Rh probe fluorescence polarization; shares compounds with pPAFAH FP inh; actives 72% (n = 2,300); AID 463230; inhibition, % at 3.39 µM;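 active means mean inhibition of the triplicate above the hit cutoff set for the earlier primary screen, cut at about 25% in these data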;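 further: 0% = enzyme with DMSO and 100% = wells lacking pPAFAH enzyme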
An asterisk follows results filed as active. This is a sample that favours compounds with a hit; in the whole collection about 2.8% have one here.

Screening O=C(O)CC(CCc1ccccc1)OC1OC(CO)C(O)C(O)C1O (stereo unspecified) returned ARFGAP1 inh 9, PAFAH2 inh 39*, PAFAH1B2 FP inh 18, pPAFAH FP inh 74*, PAFAH1B3 FP inh 25, ASAP1 inh 0 and pPAFAH confirm 34*.
For COc1cc2c3nnc(-c4ccccc4)c-3cn(Cc3ccc(F)cc3)c2cc1OC the results were ARFGAP1 inh 4, PAFAH2 inh -3, PAFAH1B2 FP inh 1, pPAFAH FP inh -1, PAFAH1B3 FP inh 9 and ASAP1 inh 6.
COc1ccccc1-c1cn(CC[C@@H]2CC[C@H](NC(=O)C3CCC3)[C@@H](CO)O2)nn1 was read as ARFGAP1 inh 11 and ASAP1 inh 3.
COc1ccc(Cl)cc1NC(=O)C(C)N1CCN(c2ccccn2)CC1 (stereo unspecified) was read as ARFGAP1 inh 3, PAFAH2 inh 0, PAFAH1B2 FP inh 1, pPAFAH FP inh 3, PAFAH1B3 FP inh 1 and ASAP1 inh -6.
Cc1ccc(S(=O)(=O)NCCSCc2ccccc2)cc1 was read as ARFGAP1 inh 19, PAFAH2 inh -3, PAFAH1B2 FP inh 17, pPAFAH FP inh 10, PAFAH1B3 FP inh 9 and ASAP1 inh 9.
`CC1(C(=O)NCCc2c[nH]c3ccccc23)CCN1Cc1ccccc1OC(F)F` (stereo unspecified) gave ARFGAP1 inh 0 and ASAP1 inh 4.
Nc1scc2c(C(=O)N/N=C/c3ccc(Cl)cc3)nn(-c3ccccc3)c(=O)c12 was read as ARFGAP1 inh 6, PAFAH2 inh 4, PAFAH1B2 FP inh 3, pPAFAH FP inh 35*, PAFAH1B3 FP inh 10, ASAP1 inh -2 and pPAFAH confirm 11.
For C[C@@H]1CN([C@@H](C)CO)C(=O)c2cc(-c3ccncc3)cnc2O[C@H]1CN(C)C(=O)c1cccc(F)c1 the results were ARFGAP1 inh -20 and ASAP1 inh 10.
`O=C(O)c1ccc(N=Nc2c(O)ccc3ncccc23)cc1` gave ARFGAP1 inh -1, PAFAH2 inh 6, PAFAH1B2 FP inh 14, pPAFAH FP inh 39*, PAFAH1B3 FP inh 33*, ASAP1 inh 2 and pPAFAH confirm 56*.
Screening O=C(O)c1ccc(N/N=C/c2ccc(-c3cccc(Cl)c3)o2)cc1 returned ARFGAP1 inh -10, PAFAH2 inh 16, PAFAH1B2 FP inh 5, pPAFAH FP inh 65*, PAFAH1B3 FP inh 18, ASAP1 inh 0 and pPAFAH confirm 47*.
`O=C(COc1ccccc1C(=O)N/N=C\c1ccc(O)c(O)c1)N/N=C/c1ccc(O)c(O)c1` gave PAFAH2 inh 42*, PAFAH1B2 FP inh 12, pPAFAH FP inh 62*, PAFAH1B3 FP inh 0 and pPAFAH confirm 80*.
Screening C/C=C/C(=O)OCC(=O)Nc1ccc(OC)c(OC)c1 returned ARFGAP1 inh -8, PAFAH2 inh 4, PAFAH1B2 FP inh -2, pPAFAH FP inh 3, PAFAH1B3 FP inh 6 and ASAP1 inh -1.
`CCN(CC)C(=O)[C@H]1C[C@H](CC(=O)NC/C=C(\C)CCC=C(C)C)C(=O)N2CCc3c([nH]c4cc(CCC(=O)N(C)C)ccc34)[C@]12C` gave PAFAH2 inh -3, PAFAH1B2 FP inh 2, pPAFAH FP inh 63*, PAFAH1B3 FP inh 6 and pPAFAH confirm 50*.
For Cc1ccc(S(=O)(=O)N2C[C@]3(O)C[C@@H]4C(=O)N(c5ccccc5)C(=O)[C@@H]4C[C@]3(OC(=O)NCC3CCCCC3)C2)cc1 the results were ARFGAP1 inh 7 and ASAP1 inh -12.
For O=C(OCC(=O)c1ccc(Cl)s1)c1ccccn1 the results were ARFGAP1 inh -5, PAFAH2 inh 0, PAFAH1B2 FP inh -2, pPAFAH FP inh 6, PAFAH1B3 FP inh 3 and ASAP1 inh -4.
O=C(O)c1ccc(N/N=C/c2ccc(-c3ccc(Cl)cc3Cl)o2)cc1 was read as ARFGAP1 inh -19, PAFAH2 inh 21, PAFAH1B2 FP inh 11, pPAFAH FP inh 51*, PAFAH1B3 FP inh 11, ASAP1 inh 14 and pPAFAH confirm 47*.
Screening CCNC(=O)C(=O)NCC(c1ccc2c(c1)OCO2)N1CCOCC1 (stereo unspecified) returned ARFGAP1 inh 5, PAFAH2 inh -1, PAFAH1B2 FP inh -3, pPAFAH FP inh 5, PAFAH1B3 FP inh 1 and ASAP1 inh 1.
Screening COc1ncnc(OC)c1NC(=O)c1ccc(F)cc1 returned ARFGAP1 inh 9, PAFAH2 inh 4, PAFAH1B2 FP inh 1, pPAFAH FP inh -2, PAFAH1B3 FP inh 1 and ASAP1 inh -3.
`CCn1c(SCC(=O)Nc2ccc3c(c2)c2ccccc2n3CC)nnc1-c1ccco1` gave ARFGAP1 inh -9, PAFAH2 inh 22, PAFAH1B2 FP inh 4, pPAFAH FP inh 56*, PAFAH1B3 FP inh 2, ASAP1 inh -12 and pPAFAH confirm 42*.
`CCOCCCNC(=O)c1ccc(N2CC3CC(C2)c2cccc(=O)n2C3)c(NC(=O)Nc2cccc(OC)c2)c1` (stereo unspecified) gave ARFGAP1 inh -4, PAFAH2 inh 16, PAFAH1B2 FP inh -1, pPAFAH FP inh 66*, PAFAH1B3 FP inh 4, ASAP1 inh 2 and pPAFAH confirm 66*.
Screening COc1ccc(OC)c(N2C(=O)[C@@H]3C(c4ccccc4Cl)=NO[C@@H]3C2=O)c1 returned ARFGAP1 inh -1, PAFAH2 inh 21, PAFAH1B2 FP inh 5, pPAFAH FP inh 38*, PAFAH1B3 FP inh 6, ASAP1 inh 9 and pPAFAH confirm 13.
Screening COc1ccc(OC)c(NC(=O)COC(=O)COc2ccc(Nc3ccccc3)cc2)c1 returned ARFGAP1 inh 5, PAFAH2 inh 8, PAFAH1B2 FP inh 7, pPAFAH FP inh 16, PAFAH1B3 FP inh 4 and ASAP1 inh -2.
For COC(=O)c1cc(O)cc(OC)c1Oc1cc(C)cc(O)c1C(=O)O the results were ARFGAP1 inh 5, PAFAH2 inh 12, PAFAH1B2 FP inh 6, pPAFAH FP inh 35*, PAFAH1B3 FP inh 10, ASAP1 inh -3 and pPAFAH confirm 23.
`COc1cccc2cc(C(=O)OCC(=O)NC3CCCC(C)C3C)c(=O)oc12` (stereo unspecified) gave ARFGAP1 inh 5, PAFAH2 inh 19, PAFAH1B2 FP inh 5, pPAFAH FP inh 4, PAFAH1B3 FP inh 10 and ASAP1 inh 0.
Screening O=S(=O)(Nc1nc2ccccc2nc1Nc1ccc2c(c1)OCCO2)c1cccs1 returned ARFGAP1 inh 9, PAFAH2 inh 14, PAFAH1B2 FP inh 11, pPAFAH FP inh 49*, PAFAH1B3 FP inh 2, ASAP1 inh 11 and pPAFAH confirm 49*.
`O=C(COC(=O)c1ccc[nH]c1=O)NCCc1ccc(Cl)cc1Cl` gave ARFGAP1 inh 11, PAFAH2 inh 2, PAFAH1B2 FP inh 12, pPAFAH FP inh 4, PAFAH1B3 FP inh 10 and ASAP1 inh 16.

Assay outcomes (PubChem)
